Measured values from paper PMC3743164 (Chemmedchem, 2013).
In brackets after ≈: the same amount, converted by molar mass.

What was measured:
HepG2 cells = experiment: HepG2 cytotoxicity assay; assay type: cell-based; conditions: Homo sapiens, HepG2, 48 h, read-out: Ctox.: IC50 HepG2
Method in brief: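 HepG2 cells were harvested while actively growing, with monolayers kept ≤50 % confluent, in Eagle's MEM with 10 % FBS, 1 % NEAA and 1 % penicillin/streptomycin. They were seeded at about 3000 cells per well (1.2×10^5 cells mL−1) onto predispensed test compound. Plates were incubated 48 h at 37 °C, 80 % humidity and 5 % CO2, equilibrated 30 min at room temperature, then developed with CellTiter-Glo for 10 min before luminescence reading.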

M. tuberculosis H37Rv = M. tuberculosis H37Rv inhibition assay; assay type: cell-based; conditions: Mycobacterium tuberculosis, read-out: MIC H37Rv

| SMILES | IC50 (HepG2 cells) | MIC (M. tuberculosis H37Rv) |
| --- | --- | --- |
| NNC(=O)c1ccncc1 [Isoniazid] | 207 µM | 1.8 µM (≈ 0.247 µg/mL) |
| CO[C@H]1/C=C/O[C@@]2(C)Oc3c(C)c(O)c4c(O)c(c(/C=N/N5CCN(C)CC5)c(O)c4c3C2=O)NC(=O)/C(C)=C\C=C\[C@H](C)[C@H](O)[C@@H](C)[C@@H](O)[C@@H](C)[C@H](OC(C)=O)[C@@H]1C [Rifampicin] | > 256 µM | 0.02 µM (≈ 0.0165 µg/mL) |
